Measured values from article PMC9924099 (Journal of medicinal chemistry, 2021).
Like-named read-outs stand apart in the source and are kept apart here.

What was measured:
[1] = system: WT p53 MCF-7 cells; test: Annexin V staining; type: cell-based, human; conditions: MCF-7, 24 h
Procedure, shortened: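 After 24 h exposure to test compound or DMSO, MCF-7 cells (RPMI 1640, 10% FBS, 1% penicillin/streptomycin, 1% L-glutamine) were scraped, PBS-washed and taken up in Annexin V binding buffer. They were stained with fluorochrome-conjugated Annexin V for 15 min at RT in the dark, then PI staining solution was added. Flow cytometry read-out; % Annexin V-positive cells expressed relative to DMSO.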

[2] = target: p53^R280K in MDA-MB-231 cells (Homo sapiens, UniProt P04637, R280K); test: Western blot of p53 expression; type: cell-based; conditions: MDA-MB-231, 6 μM or 12 μM, 24 h
Procedure, shortened: (§1)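 Cells were treated 24 h with 6 μM or 12 μM test compound or DMSO and lysed in NP-40/Tris-Cl pH 8.0 buffer with protease inhibitors. Load on 4–12% SDS-PAGE was 20 μg for MDA-MB-231 and MDA-MB-468 or 50 μg for MCF-7. After PVDF transfer, blots were probed with p53 DO-1 antibody, reprobed for GAPDH as loading control and developed by ECL.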

[3] = system: p53^R280K MDA-MB-231 cells; test: WST-1 cell proliferation assay; type: cell-based, human; conditions: for inhibition of cell proliferation (in words): MDA-MB-231, 24 h or 72 h; for IC50: Homo sapiens, read-out: IC50, inhibition of cell proliferation
[4] = target: p53^R273H in MDA-MB-468 cells (Homo sapiens, UniProt P04637, R273H); test: Western blot of p53 expression; type: cell-based; conditions: MDA-MB-468, 6 μM or 12 μM, 24 h
Procedure, shortened: as §1

[5] = target: WT p53 in MCF-7 cells (Homo sapiens, UniProt P04637); test: Western blot of p53 expression; type: cell-based; conditions: MCF-7, 6 μM or 12 μM, 24 h
Procedure, shortened: as §1

[6] = system: p53^R280K MDA-MB-231 cells; test: Annexin V staining; type: cell-based, human; conditions: MDA-MB-231, 6 μM or 12 μM, 24 h
[7] = system: p53^R273H MDA-MB-468 cells; test: Annexin V staining; type: cell-based, human; conditions: MDA-MB-468, 6 μM or 12 μM, 24 h
[8] = system: WT p53 MCF-7 cells; test: WST-1 cell proliferation assay; type: cell-based, human; conditions: MCF-7, 24 h or 72 h; compared to mutant p53 cells
Procedure, shortened: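 WST-1 assay. Test compound in DMSO was added to cells at 40,000 cells/ml, giving 1% DMSO final, and plated at 4,000 cells/well in duplicate; medium-only wells served as background. Incubation was 24 h or 72 h at 37 °C, then WST-1 for 2 h and OD450 read. Proliferation is expressed as % of DMSO control; triplicate experiments. MCF-7 grown in RPMI 1640, MDA-MB-436 in DMEM.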

[9] = system: p53^R273H MDA-MB-468 cells; test: WST-1 cell proliferation assay; type: cell-based, human; conditions: MDA-MB-468, 24 h or 72 h

S=C=NC12CC3CC(CC(C3)C1)C2 [Ad-ITC 1, 1-Isothiocyanatoadamantane]
increase in Annexin V stained cells compared to DMSO [1]: did not display any significant increase | mutant p53 expression (western blot) [2]: no depletion | inhibition of cell proliferation (in words) [3]: failed to show any significant inhibition of cell proliferation | mutant p53 expression (western blot) [4]: no depletion | WT p53 expression (western blot) [5]: did not decrease WT p53 expression | increase in Annexin V stained cells compared to DMSO [6]: did not induce significant increase in apoptosis | increase in Annexin V stained cells compared to DMSO [7]: did not induce significant increase in apoptosis

S=C=NC1C2CC3CC(C2)CC1C3 (stereo not drawn) [Ad-ITC 2, 2-Isothiocyanatoadamantane]
inhibition of cell proliferation (in words) [3]: failed to show any significant inhibition of cell proliferation

S=C=NCC12CC3CC(CC(C3)C1)C2 [Ad-ITC 3, 1-Isothiocyanatomethyladamantane]
increase in Annexin V stained cells compared to DMSO [1]: did not display any significant increase | mutant p53 expression (western blot) [2]: differential decrease in the expression of mutant p53 | IC50 ([3]; MDA-MB-231, 24 h): 24 to 48 µM | IC50 ([3]; MDA-MB-231, 72 h): 24 to 48 µM | inhibition of cell proliferation (in words) [3]: dose-dependent activity | mutant p53 expression (western blot) [4]: differential decrease in the expression of mutant p53 | inhibition of cell proliferation / sensitivity (in words) [8]: remarkably less sensitive | WT p53 expression (western blot) [5]: did not decrease WT p53 expression | increase in Annexin V stained cells compared to DMSO [6]: 2.0-5.1 fold | increase in Annexin V stained cells compared to DMSO [7]: 2.0-5.1 fold

CC(N=C=S)C12CC3CC(CC(C3)C1)C2 (stereo not drawn) [Ad-ITC 4, 1-Isothiocyanato-1-(adamantan-1-yl)ethane]
inhibition of cell proliferation (in words) [3]: did not show any significant inhibition

S=C=Nc1ccc(C23CC4CC(CC(C4)C2)C3)cc1 [Ad-ITC 7, 1-(4-Isothiocyanatophenyl)adamantane]
inhibition of cell proliferation (in words) [3]: significantly less potent than Ad-ITCs 3, 5, and 6

CC(C)(COC12CC3CC(CC(C3)C1)C2)N=C=S [Ad-ITC 9, 1-(2-Isothiocyanato-2-methylpropoxy)adamantane]
inhibition of cell proliferation (in words) [3]: not active in vitro

CCCC(CN=C=S)C1C2CC3CC(C2)CC1C3 (stereo not drawn) [Ad-ITC 10, 2-(1-Isothiocyanatopentan-2-yl)adamantane]
inhibition of cell proliferation (in words) [3]: did not show any significant inhibition

CC12CC3CC(C)(C1)CC(N=C=S)(C3)C2 [Ad-ITC 11, 1-Isothiocyanato-3,5-dimethyladamantane]
inhibition of cell proliferation (in words) [3]: failed to show any significant inhibition of cell proliferation

O=C(CC12CC3CC(CC(C3)C1)C2)N=C=S [Ad-ITC 12, 2-(Adamantan-1-yl)acetyl isothiocyanate]
inhibition of cell proliferation (in words) [3]: failed to inhibit the cell proliferation

O=C1CNC(=S)N1CCC12CC3CC(CC(C3)C1)C2 [Ad-compound 13, 3-(2-(Adamantan-1-yl)ethyl)-2-thioxoimidazolidin-4-one]
increase in Annexin V stained cells compared to DMSO [1]: did not display any significant increase | mutant p53 expression (western blot) [2]: failed to affect mutant p53 expression | inhibition of cell proliferation (in words) [3]: did not inhibit the proliferation | mutant p53 expression (western blot) [4]: failed to affect mutant p53 expression | inhibition of cell proliferation / sensitivity (in words) [8]: did not inhibit MCF-7 cell proliferation | inhibition of cell proliferation (in words) [9]: did not inhibit MDA-MB-468 cells proliferation | WT p53 expression (western blot) [5]: did not decrease WT p53 expression | increase in Annexin V stained cells compared to DMSO [6]: did not induce significant increase in apoptosis | increase in Annexin V stained cells compared to DMSO [7]: did not induce significant increase in apoptosis

C1C2CC3CC1CC(C2)C3 [adamantane, Adamantane, reference compound]
inhibition of cell proliferation (in words) [3]: did not inhibit MDA-MB-231 cells proliferation | inhibition of cell proliferation / sensitivity (in words) [8]: did not inhibit MCF-7 cell proliferation | inhibition of cell proliferation (in words) [9]: did not inhibit MDA-MB-468 cells proliferation
